From PubChem BioAssay
FID counter = counter-screen for HCV NS3 helicase inhibitors: DNA intercalator displacement; DNA fluorescent intercalator displacement, fluorescence; inhibition, % at 7.9 µM; 290,000 tested, 0.17% active; in the data active means inhibition above about 37%;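 further: 0% = vehicle and 100% = reference compound; higher means more ethidium bromide displaced from hairpin DNA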
MEKK2mut PB1 HTS = signal of MEK5 binding to mutant human MEKK2 PB1 domain. bead flow cytometry, Alexa488-MEK5 binding to MEKK2 mutant. percent response, % at 10 µM. 290,000 tested, 0.35% active. AID 1530; in the data active means percent response above about 24%, passing the limit was not always enough
HCV NS3 hel inh = HCV NS3 helicase inhibition. NS3 helicase DNA unwinding, Cy5 molecular beacon fluorescence. inhibition, % at 10.9 µM. 290,000 tested, 0.56% active. AID 1800;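 active means inhibition above the mean of all tested compounds plus 3 SD, set per campaign, cut at about 35% in these data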;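 further: 0% = DMSO wells and 100% = thioflavine S control wells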
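System: HCV NS3 helicase fragment; control set: DMSO and thioflavine S; technique: Cy5 fluorescence at 0 and 60 min, beacon hairpin quenching; reagent: beacon DNA duplex substrate plus ATP; replicates: singlicate; schedule: 1 h reaction at 25 °C, ATP-initiated; medium: MOPS buffer pH 6.5 with MgCl2, DTT, Tween20, BSA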
T cruzi repl = blocks replication of Trypanosoma cruzi; T. cruzi beta-gal in NIH3T3, luminescence, 90 h; inhibition, % (test concentration not listed); 300,000 tested, 1.4% active; AID 1885;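 active means mean inhibition across valid replicates above about 55%, limit read from the data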;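 further: signal also drops with host cell toxicity which is not excluded here; 0% = plate median of DMSO wells and 100% = zero luminescence signal; higher percent means less beta-gal luminescence so fewer parasites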
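Assay system: NIH/3T3 host cells with β-galactosidase reporter T. cruzi; input: 5,000 host fibroblasts per well; compound: single 50 nL compound addition per well in DMSO; timing: ≥90 h infection period, 3 h prior cell attachment; measured by: GalScreen β-gal luminescence, detergent lysis, 60 min; evaluation: percent inhibition of parasite-derived β-gal signal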
MEKK3 PB1 HTS = modulators (inhibitors or enhancers) of MEK5 binding to human MEKK3 PB1 domain; bead-based flow cytometry, Alexa488-MEK5 binding to MEKK3; actives lie on both sides; 0 = blocked by unlabeled MEK5, 100 = vehicle; binding response (% of control), % at 10 µM; 290,000 tested, 1.4% active; Q99759; AID 1529;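 active means binding response more than 3 SD above or below the average of its plate-row segment, actives on both sides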;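 further: Alexa488 bead fluorescence after subtracting the streptavidin-only scavenger bead signal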
Target sequence (Q99759 whole entry, looked up, the tested form may be a part): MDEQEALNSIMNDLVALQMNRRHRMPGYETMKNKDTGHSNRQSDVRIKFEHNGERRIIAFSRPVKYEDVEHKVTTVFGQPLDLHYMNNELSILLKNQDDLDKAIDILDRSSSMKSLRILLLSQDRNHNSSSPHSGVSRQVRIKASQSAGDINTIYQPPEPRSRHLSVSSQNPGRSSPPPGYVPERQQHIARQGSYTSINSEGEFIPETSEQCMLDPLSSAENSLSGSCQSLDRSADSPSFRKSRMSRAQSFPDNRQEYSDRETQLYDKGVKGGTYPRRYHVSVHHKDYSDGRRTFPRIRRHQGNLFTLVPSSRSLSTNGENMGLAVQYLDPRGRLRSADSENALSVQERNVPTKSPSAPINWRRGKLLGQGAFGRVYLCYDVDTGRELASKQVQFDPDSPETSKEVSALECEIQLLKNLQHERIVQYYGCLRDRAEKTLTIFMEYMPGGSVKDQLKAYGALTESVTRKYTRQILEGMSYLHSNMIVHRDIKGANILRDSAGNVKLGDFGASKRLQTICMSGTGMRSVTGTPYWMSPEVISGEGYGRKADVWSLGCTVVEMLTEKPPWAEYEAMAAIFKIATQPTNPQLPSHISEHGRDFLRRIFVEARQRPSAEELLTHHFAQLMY
MEKK2 WT-MEK5 = raises or lowers MEK5 binding to wildtype human MEKK2 PB1 domain; Q9Y2U5; binding response (% of control), % at 10 µM; AID 1531; bead flow cytometry, Alexa488-MEK5 binding to MEKK2 WT; actives lie on both sides; 290,000 tested, 1.1% active; in the data active means binding response below about 67% or above about 130%
MEKK2wt confirm = raises or lowers MEK5 binding to wildtype human MEKK2, retest; bead flow cytometry, Alexa488-MEK5 binding to MEKK2 WT; actives lie on both sides; AID 1892; shares compounds with MEKK3 PB1 HTS; binding response (% of control), % at 10 µM; 5,900 tested, 2.4% active; in the data active means binding response below about 16% or above about 210%; inactive means in between
MEKK2mut confirm = signal of MEK5 binding to mutant human MEKK2, retest. AID 1893. 5,900 tested, 2% active. percent response, % at 10 µM. bead flow cytometry, Alexa488-MEK5 binding to MEKK2 mutant. shares compounds with MEKK3 PB1 HTS; in the data active means percent response mostly above about 71%, no sharp cut-off; inactive means mostly below about 38%;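 further: higher means compound restores mutant binding toward wildtype level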
MEKK3 confirm = confirmation of inhibitors of MEK5 binding to human MEKK3. shares compounds with MEKK3 PB1 HTS. bead flow cytometry, Alexa488-MEK5 binding to MEKK3; hits give low values. binding response (% of control), % at 10 µM. 5,900 tested, 1.8% active. AID 1894;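 active means binding response below 72% of control, or above a set upper limit, though filed actives all read lower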;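 further: 100% = DMSO only wells and 0% = binding blocked by excess unlabeled MEK5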
An asterisk follows results filed as active; / = no result given; [ ] = dose if it differs, or a comment. Most compounds without a hit are left out; they make up all but 4.1% or so of the library.

SMILES | FID counter | MEKK2mut PB1 HTS | HCV NS3 hel inh | T cruzi repl | MEKK3 PB1 HTS | MEKK2 WT-MEK5 | MEKK2wt confirm | MEKK2mut confirm | MEKK3 confirm
CCOC(=O)/C(=C/C=C1\Sc2cc(C)c(C)cc2N1CC)C(C)=O | -23 | -22 | 7 | 36 | 90 | 42*[inhibitor] | 87 | -12 | 91
O=C(NCCc1ccccc1)C(=O)NCCC1CCCCN1S(=O)(=O)c1cccs1 (stereo unspecified) | / | / | / | 17 | / | / | / | / | /
CC1(C)Cc2cccc(OCC(O)CN3CCN(c4ccccn4)CC3)c2O1 (stereo unspecified) | -12 | 9 | -1 | 13 | 127* | 127 | 101 | -5 | 101
O=C(O)c1ccccc1/C=N/N1CCN(C2c3ccccc3-c3ccccc32)CC1 | -41 | -36 | 10 | -6 | 71*[inhibitor] | 68 | 108 | 0 | 105
CCn1c(SCC(=O)NC2CC2)nnc1-c1ccc(C)cc1 | -9 | -1 | -4 | -8 | 95 | 94 | / | / | /
Nn1c(SCc2cccc(Br)c2)nnc1-c1cccnc1 | -4 | 7 | 3 | -36 | 104 | 100 | / | / | /
O=C(NCCCc1ccccc1)C1CCN(c2nnc(-n3cccc3)s2)CC1 | -27 | 3 | 2 | -25 | 104 | 105 | / | / | /
CS(=O)(=O)c1ccc(CNC(=O)C2(C(F)(F)F)CC(CCCO)CCCO2)cc1 (stereo unspecified) | / | -3 | / | 5 | 90 | 93 | / | / | /
COc1cccc(NC(=S)N(CCCN2CCCC2)Cc2cccn2Cc2ccc(Cl)cc2)c1 | 37* | 55* | -83 | 20 | 113 | 177* | 164 | 38 | 111
COc1cc2[nH]c3c(N4CCN(c5ccc(Cl)cc5)CC4)ncnc3c2cc1OC | 1 | 24* | -17 | 39 | 111 | 157* | 189 | 49 | 110
CCC(C)NCCOc1cccc(Br)c1 (stereo unspecified) | 16 | -1 | -10 | 9 | 157* | 100 | 103 | 2 | 101
O=C(Nc1ccccc1)n1cc(-c2ccccn2)c(N2CCOCC2)n1 | -7 | -8 | -5 | -3 | 104 | 97 | / | / | /
COC(=O)C1=CN(Cc2ccc(F)cc2)C=C(C(=O)OC)C1c1ccc(O)c(OC)c1 | -33 | 6 | -4 | 3 | 109 | 108 | / | / | /
CC(C)n1cc(CN2CCN(C)C(CCO)C2)c2ccccc21 (stereo unspecified) | 9 | 24* | 2 | 59* | 110 | 112 | 104 | 3 | 105
CCOP(=O)(c1ccccc1)C(O)c1ccc(Br)cc1 (stereo unspecified) | -1 | 0 | 7 | -14 | 134* | 106 | 97 | -8 | 91
Nc1nonc1C(=O)NCCNCc1ccccc1OCc1ccccc1F | 21 | 8 | -10 | 10 | 123* | 124 | 113 | 14 | 103
COc1ccc(-n2c(SCC(=O)NCC3CCCO3)nc3c(c2=O)SC(C)C3)cc1 (stereo unspecified) | -25 | -2 | 17 | 2 | 93 | 95 | / | / | /
Cc1nc(NC(=O)C23CC4CC(CC(C4)C2)C3)sc1Cc1ccc2c(c1)OCO2 | 5 | 30 | -5 | 65* | 108 | 147* | 131 | 15 | 105
Cc1nc(-c2ccccn2)nc(SCC(=O)c2ccc(F)cc2)c1Cl | -22 | 31 | -3 | 0 | 134* | 113 | 103 | -1 | 97
CN(C(=O)COC(=O)CCc1c[nH]c2ccccc12)c1ccccc1 | / | / | / | -9 | / | / | / | / | /
